# Assay outcomes deposited in PubChem by several laboratories.
# This is a sample that favours compounds with a hit; in the whole collection about 3.3% have one here.
# PMI act – activators of human PMI, primary screen, biochemical, fluorescence intensity, near-Km mannose 6-phosphate; Mannose-6-phosphate isomerase (Homo sapiens), P34949; activation factor at 20 µM; 0.005% of 190,000 active; purified human PMI, coupled resazurin fluorescence, 20 min; active compounds read high; 1 = vehicle control, 0 substrate-free wells;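 active = activation factor of 2 or more at 20 µM, relative to plate controls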
# ABCB1 inh – ABCB1 efflux pump inhibitors, primary screen, cell-based, multiplex, flow cytometry, ABCG2 counter-screen | 0.067% of 190,000 active | CCRF-Adr cells, JC-1 efflux | inhibition, % at 6.6 µM | ATP-dependent translocase ABCB1 (Homo sapiens), P08183; in the data active = inhibition above about 40%;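 also: 0% = vehicle and 100% = reference inhibitor; higher value means more JC-1 retained so stronger ABCB1 efflux block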
# PMI act hi M6P – human PMI activators, high substrate, primary screen, biochemical, fluorescence intensity, near-saturating mannose 6-phosphate; coupled PMI enzyme assay, resazurin fluorescence, 20 min; active compounds read high; 1 = untreated enzyme, 0 = substrate-free blank; 0.34% of 190,000 active; Mannose-6-phosphate isomerase (Homo sapiens), P34949; activation factor at 20 µM;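 active = activation factor of 2 or more at 20 µM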
#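 assay system = human phosphomannose isomerase with PGI, G6PDH, diaphorase coupling enzymes | quantity = 15 ng/mL PMI | incubation = enzyme reaction with compound 20 min at room temperature | medium = HEPES pH 7.4 buffer with MgCl2 and Tween-20 | compound dosing = one concentration, 20 µM, in 1% DMSO | measured by = Diaphorase-driven resazurin-to-resorufin fluorescence, excitation 544, emission 590 nm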
# ROMK mod – ROMK potassium channel modulators, primary screen, cell-based, thallium flux, MLSMR library. Tet-inducible ROMK, thallium flux fluorescence; actives lie on both sides. 2% of 130,000 active. B-score at 10 µM;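 active = signal ratio slope over the read window, or its plate-corrected B-score, at least 3 SD from the plate mean, either direction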;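 also: B-score of the F/F0 ratio slope over 7 to 12 s after thallium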
# Target sequence (P48048 whole entry, looked up): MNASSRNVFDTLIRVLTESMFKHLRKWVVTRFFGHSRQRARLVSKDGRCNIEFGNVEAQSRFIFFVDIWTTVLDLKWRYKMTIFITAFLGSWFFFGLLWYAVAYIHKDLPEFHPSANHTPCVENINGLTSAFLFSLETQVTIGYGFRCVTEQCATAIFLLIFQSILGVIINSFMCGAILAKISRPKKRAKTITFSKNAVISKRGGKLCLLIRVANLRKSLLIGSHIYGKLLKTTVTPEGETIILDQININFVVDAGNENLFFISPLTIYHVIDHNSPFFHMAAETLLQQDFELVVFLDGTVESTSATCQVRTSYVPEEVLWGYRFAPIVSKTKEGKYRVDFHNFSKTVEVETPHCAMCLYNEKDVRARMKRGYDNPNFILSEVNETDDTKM
# ABCG2 block – ABCG2 efflux pump inhibitors, primary screen, multiplex with ABCB1, IgMXP3 cells, flow cytometry | Broad substrate specificity ATP-binding cassette transporter ABCG2 (Homo sapiens), Q9UNQ0 | JC-1 efflux | inhibition, % at 6.6 µM | 0.1% of 190,000 active | AID 1325, 2008;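 active = inhibition above 80%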;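 also: 0% = DMSO and 100% = nicardipine control wells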
#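 material = IgMXP3 (ABCG2) plus far-red-tagged CCRF-Adr (ABCB1) cells | amount = 3 million cells/mL, equal mix of both lines | also added = JC-1 transporter substrate | dosing = one concentration, 6.6 µM final | schedule = 10 min at 25 °C | measured by = flow cytometric JC-1 green MFI at 530 nm | read-out basis = percent efflux inhibition, scaled nicardipine 100% to DMSO 0%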
# KCC2 mod – KCC2 cotransporter modulators, thallium flux, primary screen, cell-based, HEK293 KCC2, FluoZin-2 fluorescence, MLSMR | Solute carrier family 12 member 5 (Homo sapiens), Q9H2X9 | KCC2 cells, thallium flux FluoZin-2 fluorescence | B-score of Tl+ flux slope (higher = more flux/activation; lower = inhibition) at 10 µM | 2.2% of 190,000 active;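 active = thallium flux slope and its plate-corrected score both differing from the plate sample mean at a set confidence after two filtering rounds, in either direction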;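 also: slope of fluorescence scaled to starting intensity during 10 to 20 s after thallium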
# KCC2 sec1 – KCC2 modulators in sodium-free buffer, confirmation, cell-based, HEK293 KCC2, thallium flux, secondary assay | FluoZin2 fluorescence; active compounds read high | normalised thallium flux (F/F0 slope) at 10 µM | 15% of 3,700 active | AID 1713, 2009 | shares compounds with KCC2 mod;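 active = thallium flux slope above the same plate's solvent-only control mean plus 3 SD; inconclusive = the two replicate wells disagree; inactive = no significant difference from solvent-only control wells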
# KCC2 bumet counter – thallium flux persisting under bumetanide in KCC2 cells, confirmation, counter-screen for KCC2 modulator project, cell-based, HEK293 KCC2, FluoZin2, secondary assay 3; shares compounds with KCC2 mod; HEK293-KCC2 + bumetanide/ouabain; active compounds read high; normalized thallium flux at 10 µM; 49% of 3,700 active; AID 1714, 2009;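 active = thallium entry rate above the same plate's blocked-transporter control wells by more than 3 SD; inconclusive = the two repeat wells disagree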;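 also: raw slope of fluorescence over initial fluorescence between 10 and 20 s after thallium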
# KCC2 sec2 – KCC2 modulators without ouabain present, confirmation, cell-based, HEK293 KCC2, thallium flux, FluoZin2, secondary assay 2; shares compounds with KCC2 mod; thallium flux FluoZin2 fluorescence; actives lie on both sides; F/F0 rise rate, 10–20 s post-thallium; normalized thallium flux at 10 µM; 23% of 3,700 active; AID 1715, 2009;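 active = thallium flux slope more than 3 SD above or below the plate's solvent-only control mean, mostly below; inconclusive = the two repeat wells disagreed; inactive = no significant shift from solvent-only controls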;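 also: raw slope with 0.1% DMSO as baseline and bumetanide as block control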
# HEK293 Tl flux – thallium flux modulation in parental HEK cells, confirmation, counter-screen for KCC2 modulator project, cell-based, counterscreen 1 | shares compounds with KCC2 mod | HEK293 parental cells, thallium flux FluoZin2, ouabain; baseline-ratio fluorescence slope, 10–20 s after thallium | thallium flux rate (normalised fluorescence) at 10 µM | 46% of 3,700 active | AID 1716, 2009;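 active = thallium flux rate significantly above the same plate's solvent-only control wells, beyond their mean plus 3 SD; inconclusive = the two replicate wells gave conflicting results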
# KCC2 retest ouab – KCC2 inhibitors and activators, ouabain retest, confirmation, HEK-KCC2 cells | shares compounds with KCC2 mod | HEK293-KCC2, thallium flux FluoZin2 fluorescence; bidirectional: low = inhibitor, high = activator | raw Tl+ flux slope (below DMSO = inhibition, above = activation) at 10 µM | 48% of 3,700 active | AID 1717, 2009;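 active = thallium flux slope beyond 3 SD from same-plate DMSO control mean in most replicates, usually higher, sometimes lower; inconclusive = repeat tests gave conflicting results; inactive = no significant difference from controls in most replicates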;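 also: slope of initial-normalized fluorescence between seconds 10 and 20 after thallium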
# HEK counter2 – native HEK Tl+ uptake effects, second counter-screen – HEK cells, counterscreen 2, counter-screen for KCC2 modulator project, confirmation | shares compounds with KCC2 mod | HEK293 parental, thallium flux FluoZin-2 fluorescence slope | thallium flux slope at 10 µM | 33% of 3,700 active;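 active = thallium flux slope above the same plate's solvent-control mean plus 3 SD in both duplicate wells; inconclusive = duplicate wells that disagreed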;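 also: run without ouabain in cells lacking the KCC2 cotransporter; slope of fluorescence scaled to its starting value between 10 and 20 s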
# Starred values were filed as active, the others as inactive; u = inconclusive; x = no result given.
SMILES,PMI act,ABCB1 inh,PMI act hi M6P,ROMK mod,ABCG2 block,KCC2 mod,KCC2 sec1,KCC2 bumet counter,KCC2 sec2,HEK293 Tl flux,KCC2 retest ouab,HEK counter2
CC(C)(C)C1CCc2sc(C(=O)NNC(=O)CCl)cc2C1 (centres undefined),1,0,0.9,-0.094,2,3.3*,0.0071,0.017*,0.03,0.017*,u,0.014*
c1ccc(-c2noc(-c3ccccc3-c3ccccc3)n2)cc1,1,1,1,0.7,4,5.6*,0.0064,0.0037,0.032,0.0074,0.019,0.01
Oc1c(Cl)cc(Cl)cc1/C=N/NC(=S)NC1CC2C=CC1C2 (centres undefined),x,x,x,x,x,9.2*,0.0083,0.017*,0.028,0.011*,u,0.0097
O=Nc1c(O)n(Cc2ccccc2)c2ccccc12,x,x,x,x,x,-0.35,x,x,x,x,x,x
CC(C)(C)C(=O)NC1(C(F)(F)F)NC(=O)N(c2ccc(F)cc2)C1=O (centres undefined),0.9,2,0.9,x,13,-0.014,x,x,x,x,x,x
O=C(Nc1nc(=O)n(C(=O)c2cccc(C(F)(F)F)c2)s1)c1ccccc1,x,x,x,x,x,-4.3*,0.0057,0.0044,0.024*,0.0069,0.016*,0.0093
O=C(Nc1ccccc1-c1ccccc1)c1ccc(NC(=O)c2ccco2)cc1,0.9,1,0.9,x,3,-1.2,x,x,x,x,x,x
CS/C(=C/[N+](=O)[O-])Nc1cccc2c1C(C)CC2(C)C (centres undefined),1,0,1,-0.8,1,-5.1*,0.0083,u,0.032,0.0068,0.014*,0.011
CC(OC(=O)c1ccc(-c2ccc([N+](=O)[O-])cc2)o1)C(=O)NC(N)=O (centres undefined),x,x,x,x,x,0.44,x,x,x,x,x,x
Cc1noc(C)c1CSc1ncnc2sc3c(c12)CCCCC3,0.9,3,0.8,0.7,0,78*,0.033*,0.16*,u,0.078*,0.11*,0.028*
N#Cc1nc(-c2ccco2)oc1N1CCC(Cc2ccccc2)CC1,0.9,0,0.9,-0.71,2,x,0.0067,0.0048,0.025*,0.007,u,0.011
CCCCCCCCCCNC(=O)C(=O)Nc1ccccn1,1,0,1.1,-0.15,2,x,0.011,0.0068,0.033,0.0098*,0.02,0.013*
O=C(CC(=O)Nc1ccccn1)Nc1ccccn1,1,2,0.9,0.03,10,x,x,x,x,x,x,x
CC(=O)Nc1ccc(OCC(O)CNC2CCCC2)cc1 (centres undefined),0.9,0,0.8,0.83,2,x,0.0077,u,0.029,u,0.018,0.011
C=C(C)CNC(=S)NN=C1c2ccccc2-c2ccccc21,1,0,1,1.8,17,28*,0.0068,0.075*,0.046*,0.026*,0.055*,0.027*
CC1(C)COCN1S(=O)(=O)c1ccc(C(=O)Nc2nnc(-c3ccc(Cl)s3)o2)cc1,1.2,-1,1.3,x,-1,15*,u,0.04*,0.039,u,0.035*,0.012
CCOC(=O)C1CCN(C(=O)C2CC(=O)N(c3ccc(C)cc3)C2)CC1 (centres undefined),1,0,1,0.5,1,x,x,x,x,x,x,x
CC1=C(C(=O)Nc2ccc(Cl)cc2)C2(CCCCC2)C(C(N)=O)C(=S)N1 (centres undefined),1,2,1,-0.056,20,0.16,x,x,x,x,x,x
CCOc1ccccc1N1CCN(C(=O)/C=C/c2cccc([N+](=O)[O-])c2)CC1,1,0,1,x,3,-3.8*,0.0054,0.0048,0.027*,0.0057*,0.017*,u
O=C(NC1CC2CCCC(C1)N2C(=S)NCCc1ccccc1)C1CC1 (centres undefined),0.9,1,0.9,0.8,2,-0.53,x,x,x,x,x,x
COc1ccc(Cc2nc3c4c(ncn3n2)Oc2c(ccc3ccccc23)C4c2ccc(OC)c(OC)c2)cc1 (centres undefined),0.9,12,0.9,x,7,0.76,x,x,x,x,x,x
Cc1cccc(OCCc2nnc(N)s2)c1C,1.1,0,1,0.67,0,-5.9*,0.0066,0.0049,0.026*,0.0079,u,0.012
CNc1oc(Cc2cccc3ccccc23)nc1C#N,0.9,1,0.9,-1.8,4,x,0.011,0.0082*,u,0.0079,0.014*,u
CC(=O)Oc1ccc(C(c2ccc(OC(C)=O)cc2)c2ccccn2)cc1,1.1,0,1,x,0,31*,u,0.047*,0.056*,0.028*,0.047*,0.027*
CC1Cc2ccccc2N1C(=O)CSc1nnc(-c2ccc(S(=O)(=O)N3CCCC3)cc2)o1 (centres undefined),0.8,2,0.8,0.42,4,x,x,x,x,x,x,x
COC(=O)c1cc(Sc2cccc(Cl)c2Cl)ccn1,0.9,1,0.9,-1.2,6,-2.9*,0.0069,0.0044,u,0.0061*,0.014*,0.01
COc1cccc(C(=O)NNC(=O)c2sccc2-n2cccc2)c1,1,0,0.9,-0.29,2,5.9*,0.0069,0.012*,0.033,0.012*,0.023,0.014*
